From ChEMBL document CHEMBL1138555, “N-acylated and N,N'-diacylated imidazolidine-2-thione derivatives and N,N'-diacylated tetrahydropyrimidine-2(1H)-thione analogues: synthesis and antiproliferative activity” (Eur J Med Chem, 2009)

Each compound was assayed on OVCAR-8 (assay: Growth inhibition of human OVCAR8 cells after 48 hrs by sulforhodamine B assay). Conditions: OVCAR-8, 48 h.
Assay type: functional
Procedure, shortened: (§1)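 NCI screen panel. Five 10-fold concentrations from 10^-4 to 10^-8 M. Exposure for the last 48 h of a 72 h incubation. Growth estimated by sulforhodamine B protein assay. GI50 is the concentration giving 50% growth inhibition. Where that level was not reached or was exceeded, the value is given as above or below the highest or lowest concentration tested.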

Compound	GI50
COc1cc(C(=O)N2CCN(C(=O)c3cc(OC)c(OC)c(OC)c3)C2=S)cc(OC)c1OC	21.9 µM

Each compound was assayed on NCI-H322M (assay: Growth inhibition of human NCI-H322M cells after 48 hrs by sulforhodamine B assay). Conditions: not given.
Assay type: functional
Procedure, shortened: as §1

Compound	GI50
COc1cc(C(=O)N2CCN(C(=O)c3cc(OC)c(OC)c(OC)c3)C2=S)cc(OC)c1OC	17.4 µM

These compounds were tested on HCT-15 (assay: Growth inhibition of human HCT15 cells after 48 hrs by sulforhodamine B assay). Conditions: HCT-15, 48 h.
Assay type: functional
Procedure, shortened: as §1

Compound	GI50
COc1cc(C(=O)N2CCN(C(=O)c3cc(OC)c(OC)c(OC)c3)C2=S)cc(OC)c1OC	20.2 µM

The compounds below were run on SK-MEL-2 (assay: Growth inhibition of human SK-MEL-2 cells after 48 hrs by sulforhodamine B assay). Conditions: SK-MEL-2, 48 h.
Assay type: functional
Procedure, shortened: as §1

Compound	GI50
COc1cc(C(=O)N2CCN(C(=O)c3cc(OC)c(OC)c(OC)c3)C2=S)cc(OC)c1OC	16.3 µM

The compounds below were run on TK-10 (assay: Growth inhibition of human TK10 cells after 48 hrs by sulforhodamine B assay). Conditions: TK-10, 48 h.
Assay type: functional
Procedure, shortened: (§2)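 NCI in vitro panel screen. Compounds tested at five 10-fold dilutions, 10^-4 to 10^-8 M. Cells in 96-well plates were exposed for the last 48 h of a 72 h incubation. Viability/growth was read by sulforhodamine B protein assay. GI50 is the concentration giving 50% growth inhibition. Values beyond the tested range are reported as greater or less than the maximum or minimum concentration.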

Compound	GI50
COc1cc(C(=O)N2CCN(C(=O)c3cc(OC)c(OC)c(OC)c3)C2=S)cc(OC)c1OC	17 µM

What follows are compounds tested on HT-29 (assay: Growth inhibition of human HT-29 cells after 48 hrs by sulforhodamine B assay). Conditions: HT-29, 48 h.
Assay type: functional
Procedure, shortened: as §1

Compound	GI50
COc1cc(C(=O)N2CCN(C(=O)c3cc(OC)c(OC)c(OC)c3)C2=S)cc(OC)c1OC	22.7 µM

These compounds were tested on LOX IMVI (assay: Growth inhibition of human LOXIMVI cells after 48 hrs by sulforhodamine B assay). Conditions: not given.
Assay type: functional
Procedure, shortened: as §1

Compound	GI50
COc1cc(C(=O)N2CCN(C(=O)c3cc(OC)c(OC)c(OC)c3)C2=S)cc(OC)c1OC	15.4 µM

The compounds below were run on MDA-N (assay: Growth inhibition of human MDA-N cells after 48 hrs by sulforhodamine B assay). Conditions: not given.
Assay type: functional
Procedure, shortened: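 NCI screen panel. Five 10-fold concentrations from 10^-4 to 10^-8 M. Exposure for the last 48 h of a 72 h incubation. Growth estimated by sulforhodamine B protein assay. Where that level was not reached or was exceeded, the value is given as above or below the highest or lowest concentration tested.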

Compound	GI50
COc1cc(C(=O)N2CCN(C(=O)c3cc(OC)c(OC)c(OC)c3)C2=S)cc(OC)c1OC	15 µM

What follows are compounds tested on K562 (assay: Growth inhibition of human K562 cells after 48 hrs by sulforhodamine B assay). Conditions: K562, 48 h.
Assay type: functional
Procedure, shortened: as §1

Compound	GI50
COc1cc(C(=O)N2CCN(C(=O)c3cc(OC)c(OC)c(OC)c3)C2=S)cc(OC)c1OC	24.9 µM

The compounds below were run on U-251 (assay: Growth inhibition of human U251 cells after 48 hrs by sulforhodamine B assay). Conditions: U-251, 48 h.
Assay type: functional
Procedure, shortened: as §2

Compound	GI50
COc1cc(C(=O)N2CCN(C(=O)c3cc(OC)c(OC)c(OC)c3)C2=S)cc(OC)c1OC	16.3 µM

These compounds were tested on OVCAR-3 (assay: Growth inhibition of human OVCAR-3 cells after 48 hrs by sulforhodamine B assay). Conditions: OVCAR-3, 48 h.
Assay type: functional
Procedure, shortened: as §1

Compound	GI50
COc1cc(C(=O)N2CCN(C(=O)c3cc(OC)c(OC)c(OC)c3)C2=S)cc(OC)c1OC	15.2 µM

What follows are compounds tested on MOLT-4 (assay: Growth inhibition of human MOLT4 cells after 48 hrs by sulforhodamine B assay). Conditions: MOLT-4, 48 h.
Assay type: functional
Procedure, shortened: as §1

Compound	GI50
COc1cc(C(=O)N2CCN(C(=O)c3cc(OC)c(OC)c(OC)c3)C2=S)cc(OC)c1OC	23.5 µM

These compounds were tested on MDA-MB-435 (assay: Growth inhibition of human MDA-MB-435 cells after 48 hrs by sulforhodamine B assay). Conditions: MDA-MB-435, 48 h.
Assay type: functional
Procedure, shortened: as §1

Compound	GI50
COc1cc(C(=O)N2CCN(C(=O)c3cc(OC)c(OC)c(OC)c3)C2=S)cc(OC)c1OC	13.1 µM

Each compound was assayed on UO-31 (assay: Growth inhibition of human UO31 cells after 48 hrs by sulforhodamine B assay). Conditions: UO-31, 48 h.
Assay type: functional
Procedure, shortened: as §2

Compound	GI50
COc1cc(C(=O)N2CCN(C(=O)c3cc(OC)c(OC)c(OC)c3)C2=S)cc(OC)c1OC	0.2 µM

The compounds below were run on NCI/ADR-RES (assay: Growth inhibition of human NCI/ADR-RES cells after 48 hrs by sulforhodamine B assay). Conditions: not given.
Assay type: functional
Procedure, shortened: as §1

Compound	GI50
COc1cc(C(=O)N2CCN(C(=O)c3cc(OC)c(OC)c(OC)c3)C2=S)cc(OC)c1OC	26.8 µM

The compounds below were run on NCI-H23 (assay: Growth inhibition of human NCI-H23 cells after 48 hrs by sulforhodamine B assay). Conditions: NCI-H23, 48 h.
Assay type: functional
Procedure, shortened: as §1

Compound	GI50
COc1cc(C(=O)N2CCN(C(=O)c3cc(OC)c(OC)c(OC)c3)C2=S)cc(OC)c1OC	18.7 µM

The compounds below were run on PC-3 (assay: Growth inhibition of human PC3 cells after 48 hrs by sulforhodamine B assay). Conditions: PC-3, 48 h.
Assay type: functional
Procedure, shortened: as §1

Compound	GI50
COc1cc(C(=O)N2CCN(C(=O)c3cc(OC)c(OC)c(OC)c3)C2=S)cc(OC)c1OC	15 µM

These compounds were tested on OVCAR-4 (assay: Growth inhibition of human OVCAR4 cells after 48 hrs by sulforhodamine B assay). Conditions: OVCAR-4, 48 h.
Assay type: functional
Procedure, shortened: as §1

Compound	GI50
COc1cc(C(=O)N2CCN(C(=O)c3cc(OC)c(OC)c(OC)c3)C2=S)cc(OC)c1OC	16.9 µM

Each compound was assayed on SNB-75 (assay: Growth inhibition of human SNB75 cells after 48 hrs by sulforhodamine B assay). Conditions: SNB-75, 48 h.
Assay type: functional
Procedure, shortened: as §2

Compound	GI50
COc1cc(C(=O)N2CCN(C(=O)c3cc(OC)c(OC)c(OC)c3)C2=S)cc(OC)c1OC	7.1 µM
